The source of these data is ChEMBL document CHEMBL1144766, “Discovery of quinolinediones exhibiting a heat shock response and angiogenesis inhibition” (J Med Chem, 2008).

What is called GI50 is the concentration giving 50% growth inhibition. The low end stands for more potent growth inhibition, the high end for less potent growth inhibition. One may read the LC50 as the concentration that kills 50% of the test population. A higher LC50 goes with a less lethal substance. The term TGI denotes the concentration at which net growth stops.

Each structure is given as a SMILES string. Calls of active or inactive are those of the source. The calls are words filed in the database; no cut-off is given here.

Series [1] concerns the target Heat shock protein HSP 90-beta (Homo sapiens) (UniProt P08238). Put plainly: Binding affinity to N-terminal ATP binding site of Hsp90 at 100 uM after 30 mins. In short, it runs like this:
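Compounds were made up in DMSO at 35 mM (stock) just before use and added to whole cell lysates at 100 µM final. Lysates were held on ice for 30 min, then incubated with geldanamycin-derivatized agarose beads at 4 °C with rocking for 60 min. Beads were washed, and eluted proteins were run on gels and blotted for Hsp90. Loss of the Hsp90 band indicated competition.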

Series [2] can be described thus: (§1) Cytotoxicity against human NCI60 cells. It is filed as functional. The note with it: for TGI: read-out: Log TGI (converted).
In series [3] the test system is HUVEC. Put plainly: Antiangiogenic activity in HUVEC assessed as cord length at 0.001 ug/ml after 24 hrs relative to control. It is filed as functional, cell-based. The note with it: Homo sapiens. In short, it runs like this: (§2)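 HUVEC grown in EGM-2. Matrigel was gelled in wells (15 min room temperature, then 30 min at 37 °C) and seeded with HUVEC at 2 × 10⁵ cells/mL. Compound was added in culture medium. After 24 h, cords and junctions were imaged by inverted microscope and digital camera. Cord length and junction number were measured relative to untreated controls.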

The test system of series [4] is HUVEC. In words: Antiangiogenic activity in HUVEC assessed as cord length at 0.01 ug/ml after 24 hrs relative to control. It is filed as functional, cell-based. The note with it: Homo sapiens. The method in brief: as §2
Series [5] has as its system MCF7. In words: Growth inhibition of human MCF7 cells after 48 hrs by sulforhodamine B assay. It is filed as functional. In short, it runs like this:
(§3)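 Sulforhodamine B assay. Cells were seeded and incubated 24 h, then exposed to serial compound dilutions for 48 h. Plates were fixed with trichloroacetic acid, stained with SRB and read for optical density. GI50 was calculated from the OD data as the concentration giving 50% reduction in net protein increase. HUVEC were grown in EGM-2.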
For orientation: In SRB staining, fixed cells bind dye roughly in proportion to their protein.

The subject of series [6] is HUVEC. In words: Antiangiogenic activity in HUVEC assessed as number of junctions at 0.01 ug/ml after 24 hrs relative to control. It is filed as functional. The method in brief: as §2
The subject of series [7] is HUVEC. Put plainly: Antiangiogenic activity in HUVEC assessed as number of junctions at 0.001 ug/ml after 24 hrs relative to control. It is filed as functional, cell-based. Conditions: Homo sapiens. The method in brief: as §2
The test system of series [8] is HUVEC. In words: Antiangiogenic activity in HUVEC assessed as cord length at 0.1 ug/ml after 24 hrs relative to control. It is filed as functional, cell-based. Conditions: Homo sapiens. The method in brief: as §2
Series [9] deals with HUVEC. Put plainly: Antiangiogenic activity in HUVEC assessed as cord length at 1.0 ug/ml after 24 hrs relative to control. Type of series: functional, cell-based. Conditions: Homo sapiens. The method in brief:
as §2

Series [10] has as its system HUVEC. In words: Antiangiogenic activity in HUVEC assessed as number of junctions at 0.1 ug/ml after 24 hrs relative to control. It is filed as functional, Homo sapiens. The method in brief: as §2
Series [11] relates to HUVEC. In words: Effect on HUVEC growth at 0.1 ug/ml relative to control. It is filed as functional, Homo sapiens.
Series [12] concerns HUVEC. Put plainly: Antiangiogenic activity in HUVEC assessed as number of junctions at 1.0 ug/ml after 24 hrs relative to control. Type of series: functional, Homo sapiens. In short, it runs like this: as §2
The subject of series [13] is HUVEC. Put plainly: Effect on HUVEC growth at 0.001 ug/ml relative to control. Type of series: functional, Homo sapiens.
Series [14] relates to HUVEC. Put plainly: Effect on HUVEC growth at 0.01 ug/ml relative to control. It is filed as functional, Homo sapiens.
The test system of series [15] is HUVEC. In words: Growth inhibition of HUVEC after 48 hrs by sulforhodamine B assay. Conditions: human. It is filed as cell-based. In short, it runs like this:
as §3

For series [16], the system named is NCI-H460. In words: Growth inhibition of human NCI-H460 cells after 48 hrs by sulforhodamine B assay. Type of series: functional. In short, it runs like this:
as §3

For series [17], the system named is HUVEC. Put plainly: Effect on HUVEC growth at 10 ug/ml relative to control. Type of series: functional, Homo sapiens.
Series [18] relates to HUVEC. In words: Effect on HUVEC growth at 1.0 ug/ml relative to control. Type of series: functional, Homo sapiens.
Series [19] concerns NCI60. Described as §1. It is filed as functional.
Series [20] deals with HUVEC. Put plainly: Antiangiogenic activity in HUVEC assessed as cord length at 10 ug/ml after 24 hrs relative to control. It is filed as functional, Homo sapiens. The method in brief:
as §2

Chain of Heat shock protein HSP 90-beta (Homo sapiens) (P08238 whole entry): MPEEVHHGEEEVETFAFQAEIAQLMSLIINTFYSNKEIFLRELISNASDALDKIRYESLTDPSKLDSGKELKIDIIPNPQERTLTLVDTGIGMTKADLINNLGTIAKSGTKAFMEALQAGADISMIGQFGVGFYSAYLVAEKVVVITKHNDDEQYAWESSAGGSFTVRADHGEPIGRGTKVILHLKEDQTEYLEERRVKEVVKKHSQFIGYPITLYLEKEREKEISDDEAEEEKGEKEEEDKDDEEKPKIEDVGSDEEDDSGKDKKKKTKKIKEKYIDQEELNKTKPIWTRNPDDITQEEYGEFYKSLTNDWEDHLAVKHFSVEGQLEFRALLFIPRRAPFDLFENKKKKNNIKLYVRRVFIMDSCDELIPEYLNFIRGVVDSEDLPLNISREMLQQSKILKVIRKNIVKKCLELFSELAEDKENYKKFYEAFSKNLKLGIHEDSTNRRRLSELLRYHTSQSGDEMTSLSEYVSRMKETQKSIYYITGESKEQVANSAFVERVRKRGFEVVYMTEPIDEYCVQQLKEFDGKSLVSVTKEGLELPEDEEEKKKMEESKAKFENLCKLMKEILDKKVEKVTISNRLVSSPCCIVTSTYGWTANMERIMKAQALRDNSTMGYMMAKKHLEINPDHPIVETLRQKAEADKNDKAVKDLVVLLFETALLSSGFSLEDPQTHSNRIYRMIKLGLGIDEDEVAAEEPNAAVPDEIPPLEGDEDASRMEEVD

`COc1cc(CNC2=CC(=O)c3nc(-c4ccccc4)ccc3C2=O)cc(OC)c1OC`: the outcome in [1] was inactive. Besides, in [2], halving of growth (GI50) required 2.34 µM, the 50% lethal concentration (LC50) was 66.1 µM and the concentration for total growth inhibition (TGI) is 15.5 µM.

Take `COC1=CC(=O)c2nc(-c3cc(OC)c(OC)c(OC)c3)ccc2C1=O`: the outcome in [3], in series [4], in series [6] (Homo sapiens), in series [7], in [8] and in [9] was inactive. The result in [1] was inactive. For the same compound, the Activity was determined as 0.24 µg/mL in [5]; 50% in [10]; 90% in [11]; 50% in [12]; 106% in series [13]; 117% in series [14]. The Activity in series [15] amounted to 0.28 µg/mL; in series [16], 1.9 µg/mL; in series [17], 23%; in series [18] it was 2%.

For the compound `Cc1cc2c(nc1-c1ccccc1)C(=O)C=C(N1CC1)C2=O`, in series [1], the outcome was inactive.

On to `Cc1ccc2c(n1)C(=O)C=C(N1CC1)C2=O`, for which, in [1], the result was inactive. In series [2], the GI50 is 0.513 µM, the 50% lethal concentration (LC50) is 7.94 µM and the total growth inhibition concentration (TGI) is 2.04 µM.

In the case of `C=CCNC1=CC(=O)c2nc(-c3ccccc3)ccc2C1=O`, the result in series [1] was inactive. Also, in [2], the GI50 was 1.91 µM, the LC50 was 43.7 µM and the total growth inhibition concentration (TGI) was 14.1 µM.

As for `COc1cc2c(nc1-c1ccccc1)C(=O)C(N1CC1)=CC2=O`, the outcome in series [1] was inactive. In addition, in series [2], the concentration for 50% growth inhibition (GI50) was 0.525 µM, the 50% lethal concentration (LC50) was 4.9 µM and the TGI was 1.66 µM.

Regarding `O=C1C=C(N2CC2)C(=O)c2nc(-c3ccccc3)ccc21`, the outcome in series [1] was inactive. Moreover, in series [2], the concentration for 50% growth inhibition (GI50) was 0.0851 µM, the median lethal concentration (LC50) was 17.8 µM and the TGI was 3.31 µM.

As to `COc1cc(CNC2=CC(=O)c3ccc(-c4ccccc4)nc3C2=O)cc(OC)c1OC`, the result in series [1] and in series [19] was inactive. The GI50 in [2] was 57.5 µM.

In the case of `COc1cc2c(nc1C)C(=O)C(N1CC1)=CC2=O`, the result in series [1] was inactive. Moreover, in [2], the GI50 is 0.275 µM, the LC50 is 4.37 µM and the TGI is 0.832 µM.

For `COc1cc(-c2ccc3c(n2)C(=O)C=C(N2CC2)C3=O)cc(OC)c1OC`, the outcome in series [1] was inactive. Besides, in series [2], halving of growth (GI50) required 0.589 µM, the LC50 is 5.5 µM and the total growth inhibition concentration (TGI) is 1.78 µM.

On to `COc1cc(-c2ccc3c(n2)C(=O)C=C(NCc2ccccc2)C3=O)cc(OC)c1OC`, for which the outcome in series [3], in series [4], in [6] (Homo sapiens), in [7], in [8] and in series [9] was inactive. For the same compound, the result in [10] (Homo sapiens), in [12] (Homo sapiens), in series [1] and in series [19] was inactive. Moreover, the Activity worked out at 0.52 µg/mL in [5]; 64% in series [11]; 104% in [13]; 92% in series [14]; 1.9 µg/mL in series [15]; 0.65 µg/mL in series [16]. Also, the Activity came to 75% in series [20], 13% in [17] and 64% in series [18].

As to `COc1cc(-c2ccc3c(n2)C(=O)C(NCc2ccccc2)=CC3=O)cc(OC)c1OC`, the result in series [3], in series [4], in series [7], in [8], in series [9] and in series [1] was inactive. Also, the result in series [19] was inactive. For the same compound, the Activity is 0.35 µg/mL in series [5]; 50% in series [6]; 50% in series [10]; 91% in [11]; 50% in series [12]; 102% in series [13]. Also, the Activity worked out at 118% in [14]; 1.9 µg/mL in series [15]; 0.43 µg/mL in series [16]; 75% in series [20]; 14% in series [17]; 64% in [18]. The compound also gave a concentration for 50% growth inhibition (GI50) in [2] of 2.69 µM. In addition, the total growth inhibition concentration (TGI) in series [2] was 63.1 µM.

With `COCCCNC1=CC(=O)c2nc(-c3ccccc3)ccc2C1=O`, the outcome in [1] was inactive. Besides, in series [2], the GI50 is 3.55 µM, the median lethal concentration (LC50) was 66.1 µM and the TGI is 19.1 µM.

On to `O=C1C=C(NCc2ccccc2)C(=O)c2nc(-c3ccccc3)ccc21`, for which the outcome in series [1] and in series [19] was inactive. In addition, in series [2], growth was halved (GI50) at 33.1 µM.

For `O=C1C(N2CC2)=CC(=O)c2nc(-c3ccc(-c4ccccc4)cc3)ccc21`, in series [1], the outcome was inactive. Also, in [2], the concentration for 50% growth inhibition (GI50) is 7.94 µM, the 50% lethal concentration (LC50) is 64.6 µM and the TGI is 26.9 µM.

In the case of `O=C1C(N2CC2)=CC(=O)c2nc(-c3ccccc3)ccc21`, the outcome in series [1] was inactive. In series [2], the 50% growth inhibitory concentration (GI50) is 0.0275 µM, the LC50 was 2.04 µM and the TGI was 0.324 µM.

On to `COCCCNC1=CC(=O)c2ccc(-c3ccccc3)nc2C1=O`, for which, in [1], the result was inactive. Moreover, in series [2], the concentration for 50% growth inhibition (GI50) was 5.5 µM, the LC50 was 70.8 µM and the concentration for total growth inhibition (TGI) is 28.8 µM.

In the case of `O=C1C(N2CCCC2)=CC(=O)c2nc(-c3ccccc3)ccc21`, the outcome in series [1] and in series [19] was inactive. The concentration for 50% growth inhibition (GI50) in series [2] is 44.7 µM.

Take `O=C1C(NCc2ccccc2)=CC(=O)c2nc(-c3ccccc3)ccc21`: the result in [1] was inactive. In addition, in series [2], the 50% growth inhibitory concentration (GI50) is 1.7 µM, the median lethal concentration (LC50) was 66.1 µM and the TGI is 15.5 µM.
